ChEMBL document CHEMBL4765310, “Discovery of 4-(3,5-dimethoxy-4-(((4-methoxyphenethyl)amino)methyl)phenoxy)-N-phenylaniline as a novel c-myc inhibitor against colorectal cancer in vitro and in vivo” (Eur J Med Chem, 2020)

Columns and labels:
DLD-1 = test: Antiproliferative activity against human DLD-1 cells assessed as inhibition of cell viability measured after 72 hrs by MTT assay; assay type: functional, cell-based; details: DLD-1, 72 h
In short: (§1)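 Cells kept at 37 °C, 5% CO₂ in RPMI 1640, L-15 or DMEM with 10% FBS and 1% penicillin-streptomycin. Plated at 2-4 × 10³ cells/well and dosed 24 h after plating. After 72 h exposure, MTT added for 2-4 h at 37 °C. Formazan dissolved in DMSO, absorbance read at 570 nm. IC50 is the mean of at least three independent experiments.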

Homo sapiens = organism: Homo sapiens; test: Inhibition of dimerization of N-terminal His6-tagged human c-Myc bHLHZip domain (353 to 439 residues)/Max(151 residues) (unknown origin) expressed in Escherichia coli BL21DE3 assessed as inhibition of c-Myc/Max/DNA complex formation at 20 uM preincubated with c-Myc/Max for 1.5 hrs followed by incubation with DNA oligo for 0.5 hrs by EMSA analysis relative to control; details: time 2.0 hrs
In short: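 Gel-shift used His-tagged Myc/Max complex (50 nM) with a biotinylated E-box duplex oligo (50 nM). Buffer was PBS pH 7.0 with 10 mM EDTA, 500 mM KCl, 30 mM MgCl2, 5% glycerol, 0.1% NP40, 1.5 mM DTT and 10% DMSO. Protein was preincubated with compound at 20 μM for 1.5 h at room temperature, then DNA was added for 0.5 h. Inhibition is relative to DMSO; three independent experiments.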

HCT-15 = test: Antiproliferative activity against human HCT-15 cells assessed as inhibition of cell viability measured after 72 hrs by MTT assay; assay type: functional, cell-based; details: HCT-15, 72 h; in short: as §1
HT-29 = test: Antiproliferative activity against human HT-29 cells assessed as inhibition of cell viability measured after 72 hrs by MTT assay; assay type: functional, cell-based; details: HT-29, 72 h; in short: as §1
SW-620 = test: Antiproliferative activity against human SW-620 cells assessed as inhibition of cell viability measured after 72 hrs by MTT assay; assay type: functional, cell-based; details: SW-620, 72 h; in short: as §1
HCT-116 = test: Antiproliferative activity against human HCT-116 cells assessed as inhibition of cell viability measured after 72 hrs by MTT assay; assay type: functional, cell-based; details: HCT-116, 72 h; in short: as §1
[1] = Inhibition of dimerization of N-terminal His6-tagged human c-Myc bHLHZip domain (353 to 439 residues)/Max(151 residues) (unknown origin) expressed in Escherichia coli BL21DE3 measured after 1 hr by ELISA
In short: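 Myc bHLHZip (5.5 μg/well) was coated at 4 °C for 24 h in PBS pH 7.0 buffer (EDTA, KCl, MgCl2, glycerol, NP40, DTT), then blocked with 3% BSA for 2 h at 37 °C. Detection used rabbit anti-c-Myc, HRP anti-rabbit and TMB, read at 450 nm.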

| SMILES | IC50 (DLD-1) | inhibition (Homo sapiens) | IC50 (HCT-15) | IC50 (HT-29) | IC50 (SW-620) | IC50 (HCT-116) | IC50 [1] |
| --- | --- | --- | --- | --- | --- | --- | --- |
| COc1cc(Oc2cccc(Nc3ccccc3)c2)cc(OC)c1CNCc1ccc(F)cc1 | 2.65 µM | 21.2% | 3.64 µM | 2.75 µM | 6.77 µM | 4.22 µM | 137 µM |
| COc1ccc(CNCc2c(OC)cc(Oc3cccc(Nc4ccccc4)c3)cc2OC)cc1 | 1.91 µM | 48.7% | 2.65 µM | 1.89 µM | 6.97 µM | 2.62 µM | 86 µM |
| COc1cc(Oc2cccc(Nc3ccccc3)c2)cc(OC)c1CNCc1ccc(O)cc1 | 2.69 µM | 31.8% | 3.43 µM | 2.18 µM | 7.94 µM | 3.36 µM | 123 µM |
| COc1cc(Oc2cccc(Nc3ccccc3)c2)cc(OC)c1CNCc1ccccc1 | 5.22 µM | 26.4% | 5.02 µM | 3.34 µM | 7.49 µM | 4.07 µM | 125 µM |
| COc1cc(Oc2cccc(Nc3ccccc3)c2)cc(OC)c1CNCCNC(C)=O | 6.01 µM | 10.2% | 5.09 µM | 3.96 µM | 11.9 µM | 18.2 µM | > 150 µM |
| COc1ccccc1CCNCc1c(OC)cc(Oc2cccc(Nc3ccccc3)c2)cc1OC | 2.32 µM | 67.4% | 1.19 µM | 2.12 µM | 3.65 µM | 3.4 µM | 72 µM |
| COc1ccc(CCNCc2ccc(Oc3cccc(Nc4ccccc4)c3)c(OC)c2)cc1 | 5.92 µM | 42.3% | 3.35 µM | 2.75 µM | 11 µM | 3.11 µM | 107 µM |
| COc1cc(Oc2cccc(Nc3ccccc3)c2)cc(OC)c1CNCCc1ccc(F)cc1 | 2.87 µM | 40.5% | 2.34 µM | 2.52 µM | 8.95 µM | 3.19 µM | 95 µM |
| COc1cc(Oc2cccc(Nc3ccccc3)c2)cc(OC)c1CNCCc1ccc(C)cc1 | 1.86 µM | 46.2% | 2.88 µM | 1.25 µM | 5.77 µM | 3.32 µM | 87 µM |
| COc1cc(Oc2cccc(Nc3ccccc3)c2)cc(OC)c1CN[C@H](C)c1ccccc1 | 8.57 µM | 30.5% | 7.55 µM | 5.12 µM | 18.7 µM | > 20 µM | 116 µM |
| COc1cc(Oc2cccc(Nc3ccccc3)c2)cc(OC)c1CN(C)C | > 20 µM | 3.2% | 15.6 µM | > 20 µM | > 20 µM | 12.9 µM | > 150 µM |
| COc1cc(Oc2cccc(Nc3ccccc3)c2)cc(OC)c1CNCc1ccc(Br)cc1 | 3.52 µM | 29.3% | 5.41 µM | 3.06 µM | 11.2 µM | 6.23 µM | 129 µM |
| COc1ccc(CCCNCc2c(OC)cc(Oc3cccc(Nc4ccccc4)c3)cc2OC)cc1 | 2.54 µM | 63.4% | 0.73 µM | 3.32 µM | 6.4 µM | 2.85 µM | 147 µM |
| COc1cc(Oc2cccc(Nc3ccccc3)c2)cc(OC)c1CNC(C)C | > 20 µM | – | > 20 µM | > 20 µM | > 20 µM | > 20 µM | > 150 µM |
| CCN1CCN(Cc2c(OC)cc(Oc3cccc(Nc4ccccc4)c3)cc2OC)CC1 | > 20 µM | 8.9% | 5.09 µM | > 20 µM | > 20 µM | > 20 µM | > 150 µM |
| COc1cc(Oc2cccc(Nc3ccccc3)c2)cc(OC)c1CNCc1ccc(C)cc1 | 6.08 µM | 32.4% | 5.4 µM | 3.88 µM | 11.8 µM | 13.8 µM | 119 µM |
| COc1cc(Oc2cccc(Nc3ccccc3)c2)cc(OC)c1CNCCc1ccccc1 | 6.77 µM | 45.1% | 6.14 µM | 6.06 µM | 11.6 µM | 13.6 µM | 96 µM |
| COc1cc(Oc2cccc(Nc3ccccc3)c2)cc(OC)c1CNCCc1ccc(Cl)cc1 | 3.4 µM | 43.7% | 3.76 µM | 2.82 µM | 10 µM | 5.4 µM | 92 µM |
| COc1cc(Oc2cccc(Nc3ccccc3)c2)cc(OC)c1CNCCc1ccc(O)cc1 | 4.03 µM | 51.7% | 6.14 µM | 2.93 µM | 12.7 µM | 15.7 µM | 83 µM |
| CNCc1c(OC)cc(Oc2cccc(Nc3ccccc3)c2)cc1OC | 11.9 µM | 2.5% | 8.93 µM | 7.43 µM | 15 µM | > 20 µM | > 150 µM |
| COc1ccc(CCNCc2ccc(Oc3cccc(Nc4ccccc4)c3)cc2)cc1 | 4.65 µM | 35.6% | 2.18 µM | 6.89 µM | 14.6 µM | 3.99 µM | 116 µM |
| COc1cc(Oc2cccc(Nc3ccccc3)c2)cc(OC)c1CNCc1ccc2c(c1)OCO2 | 8.57 µM | 42.1% | 8.93 µM | 8.5 µM | > 20 µM | > 20 µM | 105 µM |
| COc1cc(Oc2cccc(Nc3ccccc3)c2)cc(OC)c1CNCc1ccc(Cl)cc1 | 3.74 µM | 25.7% | 4.85 µM | 3.35 µM | 6.34 µM | 3.31 µM | 123 µM |
| COc1cccc(CCNCc2c(OC)cc(Oc3cccc(Nc4ccccc4)c3)cc2OC)c1 | 2.35 µM | 60.8% | 1.29 µM | 2.33 µM | 3.93 µM | 4.02 µM | 78 µM |
| COc1cc(Oc2cccc(Nc3ccccc3)c2)cc(OC)c1CN1CCN(CCO)CC1 | > 20 µM | – | 6.43 µM | > 20 µM | > 20 µM | > 20 µM | > 150 µM |
